In PMC3140432 (Biochimica et biophysica acta, 2011):
Like-named read-outs stand apart in the source and are kept apart here.

What was measured:
[1] = biological target: Gβγ (Homo sapiens, UniProt P62873); experiment: SPR direct binding to Gβγ with surface regeneration protocol; conditions: for Kd: Kd (μM), surface regeneration protocol, average of N experiments; for koff: read-out: koff (×10^−4s^−1)
Summary of the method: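 Gβ1γ2, biotinylated at the Gβ N-terminus, was captured on neutravidin amine-coupled to the sensor (2000–10000 µRIU), then blocked with 1 mM biotin. The run used 50 mM HEPES pH 7.6, 1 mM EDTA, 100 mM NaCl, 0.1% C12E10, 1 mM DTT and 1.2% DMSO at 25°C. Dilutions were injected 7 min at 50 µL/min with 10 min dissociation. Regeneration was 3×30 s MgCl2/urea/guanidine-HCl. Data were reference/blank/DMSO-corrected, fitted by a regeneration kinetic model and averaged.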

[2] = biological target: Gβ1His6γ2C68S (Homo sapiens, UniProt P62873); experiment: Non-covalent nano ESI QToF mass spectrometry of Gβγ-gallein complexes; assay type: binding; conditions: collision energies that maintain some non-covalent Gβ-Gγ interactions
Summary of the method: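 Test compound (100 µM) mixed with 5 µM Gβ1His6γ2C68S in 20 mM ammonium acetate, pH 7.0, for 30 min at room temperature. Intact non-covalent complexes were analysed by nano-ESI QToF MS under mild ionisation at low and high collision cell voltage. The C68S mutation blocks Gγ2 lipidation, so no detergent was used.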

[3] = biological target: T1, Gβ1γ2 (Homo sapiens, UniProt P62873); experiment: [3H]-gallein binding to Gβγ, spin desalting column separation; conditions: 100 μM gallein or greater; 1 μM Gβγ
[4] = biological target: T1, Gβ1γ2; experiment: Surface plasmon resonance direct binding to immobilized biotinylated Gβ1γ2
[5] = Kd (μM), kinetic titration, average of N experiments

| kon [1] | Kd [1] | koff [1] | kon ([1]; read-out: kon (M^−1s^−1)) | maximum binding stoichiometry [3] | Kd [4, 5] | concentration above which non-specific/multiple binding sites were observed ([4]; kinetic titration) | koff slower than that of M201 ([4]; kinetic titration) | koff ([4]; read-out: koff (×10^−4s^−1)) | kon ([4]; read-out: kon (M^−1s^−1)) | SPR response associated with binding to Gβγ ([4]; control peptide, data not shown) | Compound | reversal of binding at higher collision energy [2] | Kd ([4]; Kd (M), Equilibrium titration) | Kd ([4]; Kd (M), Kinetic titration) | Kd ([4]; average Kd) | Ka (association constant) ([4]; equilibrium analysis, Rmax(obs) fit to 1:1 Langmuir isotherm, single data set) | koff ([4]; read-out: koff (s^−1), Kinetic titration) | kon ([4]; read-out: kon (M^−1s^−1), Kinetic titration) |
| --- | --- | --- | --- | --- | --- | --- | --- | --- | --- | --- | --- | --- | --- | --- | --- | --- | --- | --- |
| 981 M⁻¹ s⁻¹ | 0.35 ± 0.03 µM | 0.00032 ± 2.7e-05 s⁻¹ | 926 ± 55 M⁻¹ s⁻¹ | 1.6 moles of gallein to 1 mole of Gβγ | 0.407 ± 0.24 µM | above 30 μM | 10 fold | 0.00035 ± 4.5e-05 s⁻¹ | 870 ± 112 M⁻¹ s⁻¹ |  | O=C1OC2(c3ccccc31)c1ccc(O)c(O)c1Oc1c2ccc(O)c1O [Gallein, 3′, 4′, 5′, 6′-tetrahydroxyspiro[2-benzofuran-3, 9′-xanthene]-1-one] | fully reversed |  |  |  |  |  |  |
|  | 2.7 ± 0.45 µM | 0.00082 ± 0.00051 s⁻¹ | 267 ± 137 M⁻¹ s⁻¹ |  | 2 ± 0.3 µM | > 20 µM | 10 fold | 0.00086 ± 0.00024 s⁻¹ | 390 ± 93 M⁻¹ s⁻¹ |  | Nc1cccc(Nc2cc(S(=O)(=O)O)c(N)c3c2C(=O)c2ccccc2C3=O)c1 [compound 372, 1-amino-4-(3-aminoanilino)-9,10-dioxoanthracene-2-sulfonic acid] |  |  |  |  |  |  |  |
|  |  |  |  |  |  |  |  |  |  | did not elicit a response | SIGK(L9A): Control peptide, non-binding in the ELISA experiments (SIGKAFKIAGYPDYD) [reference compound] |  |  |  |  |  |  |  |

| Compound | kon [1] | Kd [1] | koff [1] | kon ([1]; read-out: kon (M^−1s^−1)) | maximum binding stoichiometry [3] | Kd [4, 5] | concentration above which non-specific/multiple binding sites were observed ([4]; kinetic titration) | koff slower than that of M201 ([4]; kinetic titration) | koff ([4]; read-out: koff (×10^−4s^−1)) | kon ([4]; read-out: kon (M^−1s^−1)) | SPR response associated with binding to Gβγ ([4]; control peptide, data not shown) | reversal of binding at higher collision energy [2] | Kd ([4]; Kd (M), Equilibrium titration) | Kd ([4]; Kd (M), Kinetic titration) | Kd ([4]; average Kd) | Ka (association constant) ([4]; equilibrium analysis, Rmax(obs) fit to 1:1 Langmuir isotherm, single data set) | koff ([4]; read-out: koff (s^−1), Kinetic titration) | kon ([4]; read-out: kon (M^−1s^−1), Kinetic titration) |
| --- | --- | --- | --- | --- | --- | --- | --- | --- | --- | --- | --- | --- | --- | --- | --- | --- | --- | --- |
| O=C(O)C1CCCCC1c1c2ccc(=O)c(O)c-2oc2c(O)c(O)ccc12 (stereo not shown) [M119, 2-(3,4,5-trihydroxy-6-oxoxanthen-9-yl)cyclohexane-1-carboxylic acid] |  |  |  |  |  |  |  |  | 0.0002 ± 8e-05 s⁻¹ | 830 ± 200 M⁻¹ s⁻¹ |  |  | 0.46 µM | 0.12 µM | 0.276 ± 0.07 µM | 2.16e+06 M⁻¹ | 0.00012 s⁻¹ | 1027 ± 8 M⁻¹ s⁻¹ |
